This test has as its target T1, N-arachidonyl glycine receptor (Homo sapiens, UniProt Q14330).
T1 sequence (Q14330 whole entry): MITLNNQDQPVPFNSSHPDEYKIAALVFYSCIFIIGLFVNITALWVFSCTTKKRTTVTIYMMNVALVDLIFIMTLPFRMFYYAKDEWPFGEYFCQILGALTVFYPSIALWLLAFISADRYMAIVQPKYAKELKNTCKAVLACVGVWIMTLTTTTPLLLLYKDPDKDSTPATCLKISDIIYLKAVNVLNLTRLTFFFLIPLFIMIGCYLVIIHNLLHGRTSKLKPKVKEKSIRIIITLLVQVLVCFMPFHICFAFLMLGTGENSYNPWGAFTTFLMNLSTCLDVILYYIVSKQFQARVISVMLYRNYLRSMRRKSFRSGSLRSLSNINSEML
Briefly: […] at Prolink1-tagged human GPR18 receptor expressed in CHO cells assessed as […] by measuring 2-(3-(6-(4-chlorophenoxy)hexyloxy)benzylidene)-6,7-dihydro-2H-imidazo[2,1-b][1,3]thiazin-3(5H)-one IC50 at 1 uM after 90 mins by beta-galactosidase based topcount luminescence analysis. Put shortly:
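Human GPR18 stably expressed in CHO cells, β-arrestin enzyme complementation. Antagonist concentration-inhibition curves run against a fixed 1 μM agonist stimulus. IC50 and maximal inhibition derived from curves; means of three independent experiments, each in duplicate.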

The values below come from BindingDB's records for doi:10.1021/acsmedchemlett.0c00208 (University of Bonn, 2020).

Structures are written as SMILES.

Take `Cn1c(=O)c2c(nc3n2CCCN3CCc2c[nH]c3ccccc23)n(C)c1=O` [9-(2-(1H-indol-3-yl)ethyl)-1,3-dimethyl-6,7,8,9-tetrahydropyrimido[1,2-a]purine-2,4(1H,3H)-dione]: the concentration for half-maximal inhibition (IC50) was 944 nM.

By IC50 is commonly meant the concentration that inhibits the measured activity by half.
